Results published in ChEMBL document CHEMBL2046372, “Design and synthesis of pyrrolo[3,2-d]pyrimidine human epidermal growth factor receptor 2 (HER2)/epidermal growth factor receptor (EGFR) dual inhibitors: exploration of novel back-pocket binders” (J Med Chem, 2012).

Assays:
[1] = target: Tyrosine-protein kinase ZAP-70 (Homo sapiens, UniProt P43403); assay: Inhibition of ZAP70 using ATP measured after 10 mins
[2] = target: Protein kinase C theta type (Homo sapiens, UniProt Q04759); assay: Inhibition of N-terminus FLAG-tagged PKCtheta expressed in baculovirus expression system using [gamma-33P]-ATP measured after 60 mins by scintillation counting
[3] = target: Cytoplasmic tyrosine-protein kinase BMX (Homo sapiens, UniProt P51813); assay: Inhibition of BMX using ATP measured after 10 mins
[4] = target: Mitogen-activated protein kinase kinase kinase 5 (Homo sapiens, UniProt Q99683); assay: Inhibition of N-terminus FLAG-tagged ASK1 expressed in baculovirus expression system using [gamma-33P]-ATP measured after 60 mins by scintillation counting
[5] = target: CYP3A4 (Homo sapiens, UniProt P08684); assay: Inhibition of CYP3A4 at 10 uM after 15 mins; assay type: ADME
[6] = target: Mast/stem cell growth factor receptor Kit (Homo sapiens, UniProt P10721); assay: Inhibition of c-kit using ATP measured after 20 mins
[7] = target: Serine/threonine-protein kinase B-raf (Homo sapiens, UniProt P15056); assay: Inhibition of N-terminus FLAG-tagged B-raf expressed in baculovirus expression system using [gamma-33P]-ATP measured after 60 mins by scintillation counting
[8] = target: Proto-oncogene tyrosine-protein kinase Src (Homo sapiens, UniProt P12931); assay: Inhibition of Src using ATP preincubated with compound for 5 mins measured after 10 mins
[9] = target: Serine/threonine-protein kinase PLK1 (Homo sapiens, UniProt P53350); assay: Inhibition of N-terminus FLAG-tagged PLK1 expressed in baculovirus expression system using [gamma-33P]-ATP measured after 60 mins by scintillation counting
[10] = target: Fibroblast growth factor receptor 3 (Homo sapiens, UniProt P22607); assay: Inhibition of FGFR3 using ATP preincubated with compound for 5 mins measured after 10 mins
[11] = target: Hepatocyte growth factor receptor (Homo sapiens, UniProt P08581); assay: Inhibition of c-Met using ATP preincubated with compound for 5 mins measured after 10 mins
[12] = Metabolic stability in mouse liver microsomes at 1 umol/L after 20 mins by HPLC analysis; assay type: ADME, Microsome; conditions: read-out: Stability
[13] = target: Fibroblast growth factor receptor 1 (Homo sapiens, UniProt P11362); assay: Inhibition of FGFR1 using ATP preincubated with compound for 5 mins measured after 10 mins
[14] = target: T1, Tyrosine-protein kinase Lyn (Homo sapiens, UniProt P07948); assay: Inhibition of Lyn A using ATP preincubated with compound for 5 mins measured after 10 mins
[15] = target: Focal adhesion kinase 1 (Homo sapiens, UniProt Q05397); assay: Inhibition of FAK using ATP measured after 60 mins
[16] = target: Mitogen-activated protein kinase kinase kinase 1 (Homo sapiens, UniProt Q13233); assay: Inhibition of C-terminus FLAG-tagged MEKK1 expressed in baculovirus expression system using [gamma-33P]-ATP measured after 60 mins by scintillation counting
[17] = target: Tyrosine-protein kinase CSK (Homo sapiens, UniProt P41240); assay: Inhibition of CSK using ATP preincubated with compound for 5 mins measured after 10 mins
[18] = target: Angiopoietin-1 receptor (Homo sapiens, UniProt Q02763); assay: Inhibition of TIE2 using ATP preincubated with compound for 5 mins measured after 10 mins
[19] = test system: CAL-27; assay: Antitumor activity against human CAL27 cells overexpressing EGFR gene xenografted in nude mouse assessed as tumor growth regression at 100 mg/kg, po BID for 14 days relative to control; assay type: functional
In short: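 CAL27 human head and neck cancer (EGFR-overexpressing) xenografts in mice were dosed orally at 100 mg/kg. Efficacy was expressed as tumor/control ratio (T/C) against vehicle control.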

[20] = target: Inhibitor of nuclear factor kappa-B kinase subunit beta (Homo sapiens, UniProt O14920); assay: Inhibition of C-terminus FLAG-tagged IKKbeta expressed in baculovirus expression system using [gamma-33P]-ATP measured after 30 mins by scintillation counting
[21] = test system: BT-474; assay: Growth inhibition of human BT474 cells overexpressing HER2 gene after 5 days; assay type: functional; conditions: BT-474, 120 h
[22] = target: Mitogen-activated protein kinase 14 (Homo sapiens, UniProt Q16539); assay: Inhibition of N-terminus FLAG-tagged p38alpha expressed in baculovirus expression system using [gamma-33P]-ATP measured after 60 mins by scintillation counting
[23] = target: Aurora kinase B (Homo sapiens, UniProt Q96GD4); assay: Inhibition of N-terminal 6xHis tagged Aurora B kinase expressed using baculovirus expression system using [gamma-33P]ATP
[24] = target: Glycogen synthase kinase-3 beta (Homo sapiens, UniProt P49841); assay: Inhibition of N-terminus FLAG-tagged GSK3beta expressed in baculovirus expression system using [gamma-33P]-ATP measured after 30 mins by scintillation counting
[25] = target: Dual specificity protein kinase TTK (Homo sapiens, UniProt P33981); assay: Inhibition of N-terminus FLAG-tagged TTK expressed in baculovirus expression system using [gamma-33P]-ATP measured after 60 mins by scintillation counting
[26] = Antitumor activity against human 4-1ST cells overexpressing HER2 gene xenografted in nude mouse assessed as tumor growth regression at 50 mg/kg, po BID for 14 days relative to control; assay type: functional
In short: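 Oral dosing at 50 mg/kg in mice bearing 4-1ST (HER2-overexpressing) tumor xenografts. Efficacy was expressed as tumor/control ratio (T/C). Significance versus control at day 14 was tested by one-tailed Shirley–Williams test.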

[27] = target: Platelet-derived growth factor receptor alpha (Homo sapiens, UniProt P16234); assay: Inhibition of PDGFRalpha using ATP measured after 30 mins
[28] = target: Dual specificity mitogen-activated protein kinase kinase 5 (Homo sapiens, UniProt Q13163); assay: Inhibition of N-terminus FLAG-tagged MEK5 expressed in baculovirus expression system using [gamma-33P]-ATP measured after 30 mins by scintillation counting
[29] = target: Vascular endothelial growth factor receptor 1 (Homo sapiens, UniProt P17948); assay: Inhibition of VEGFR1 using ATP preincubated with compound for 5 mins measured after 5 mins
[30] = target: T1, Tyrosine-protein kinase Lyn; assay: Inhibition of Lyn B using ATP preincubated with compound for 5 mins measured after 10 mins
[31] = target: Tyrosine-protein kinase Lck (Homo sapiens, UniProt P06239); assay: Inhibition of LCK using ATP preincubated with compound for 5 mins measured after 30 mins
[32] = target: Receptor tyrosine-protein kinase erbB-2 (Homo sapiens, UniProt P04626); assay: Inhibition of N-terminus peptide-tagged human recombinant HER2 expressed using baculovirus infection system using [gamma-33P]-ATP preincubated with compound for 5 mins measured after 10 mins by scintillation counting
[33] = target: Receptor tyrosine-protein kinase erbB-4 (Homo sapiens, UniProt Q15303); assay: Inhibition of N-terminus peptide-tagged human recombinant HER4 expressed using baculovirus infection system using [gamma-33P]-ATP preincubated with compound for 5 mins measured after 10 mins by scintillation counting
[34] = target: Dual specificity mitogen-activated protein kinase kinase 1 (Homo sapiens, UniProt Q02750); assay: Inhibition of N-terminus GST -fused MEK1 expressed using baculovirus infection system using [gamma-33P]ATP preincubated with compound for 5 mins measured after 30 mins by scintillation counting
[35] = target: Mitogen-activated protein kinase 8 (Homo sapiens, UniProt P45983); assay: Inhibition of N-terminus FLAG-tagged JNK1 expressed in baculovirus expression system using [gamma-33P]-ATP measured after 60 mins by scintillation counting
[36] = target: Insulin-like growth factor 1 receptor (Homo sapiens, UniProt P08069); assay: Inhibition of IGFR1 using ATP measured after 20 mins
[37] = Metabolic stability in human liver microsomes at 1 umol/L after 20 mins by HPLC analysis; assay type: ADME, Microsome; conditions: read-out: Stability
[38] = target: Mitogen-activated protein kinase 3 (Homo sapiens, UniProt P27361); assay: Inhibition of N-terminus FLAG-tagged Erk1 expressed in baculovirus expression system using [gamma-33P]-ATP measured after 60 mins by scintillation counting
[39] = target: Vascular endothelial growth factor receptor 2 (Homo sapiens, UniProt P35968); assay: Inhibition of N-terminus FLAG-tagged VEGFR2 expressed using baculovirus infection system after 10 mins
[40] = target: Platelet-derived growth factor receptor beta (Homo sapiens, UniProt P09619); assay: Inhibition of PDGFRbeta using ATP measured after 60 mins

T1 sequence (P07948 whole entry): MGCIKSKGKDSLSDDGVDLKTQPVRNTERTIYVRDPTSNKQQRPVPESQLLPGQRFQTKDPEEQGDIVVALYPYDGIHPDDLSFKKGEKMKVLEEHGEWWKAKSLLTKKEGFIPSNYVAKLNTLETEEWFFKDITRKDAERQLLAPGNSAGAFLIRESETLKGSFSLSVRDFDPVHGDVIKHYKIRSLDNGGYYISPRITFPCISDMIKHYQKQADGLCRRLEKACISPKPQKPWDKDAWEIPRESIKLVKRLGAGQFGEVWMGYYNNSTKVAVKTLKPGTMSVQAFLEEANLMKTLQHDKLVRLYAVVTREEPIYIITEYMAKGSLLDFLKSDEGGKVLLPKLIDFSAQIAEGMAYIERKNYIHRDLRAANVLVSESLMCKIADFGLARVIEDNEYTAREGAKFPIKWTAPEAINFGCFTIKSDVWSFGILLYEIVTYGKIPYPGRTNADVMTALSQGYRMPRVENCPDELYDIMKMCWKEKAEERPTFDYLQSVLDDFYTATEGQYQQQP
Sequence of Mast/stem cell growth factor receptor Kit (P10721 whole entry): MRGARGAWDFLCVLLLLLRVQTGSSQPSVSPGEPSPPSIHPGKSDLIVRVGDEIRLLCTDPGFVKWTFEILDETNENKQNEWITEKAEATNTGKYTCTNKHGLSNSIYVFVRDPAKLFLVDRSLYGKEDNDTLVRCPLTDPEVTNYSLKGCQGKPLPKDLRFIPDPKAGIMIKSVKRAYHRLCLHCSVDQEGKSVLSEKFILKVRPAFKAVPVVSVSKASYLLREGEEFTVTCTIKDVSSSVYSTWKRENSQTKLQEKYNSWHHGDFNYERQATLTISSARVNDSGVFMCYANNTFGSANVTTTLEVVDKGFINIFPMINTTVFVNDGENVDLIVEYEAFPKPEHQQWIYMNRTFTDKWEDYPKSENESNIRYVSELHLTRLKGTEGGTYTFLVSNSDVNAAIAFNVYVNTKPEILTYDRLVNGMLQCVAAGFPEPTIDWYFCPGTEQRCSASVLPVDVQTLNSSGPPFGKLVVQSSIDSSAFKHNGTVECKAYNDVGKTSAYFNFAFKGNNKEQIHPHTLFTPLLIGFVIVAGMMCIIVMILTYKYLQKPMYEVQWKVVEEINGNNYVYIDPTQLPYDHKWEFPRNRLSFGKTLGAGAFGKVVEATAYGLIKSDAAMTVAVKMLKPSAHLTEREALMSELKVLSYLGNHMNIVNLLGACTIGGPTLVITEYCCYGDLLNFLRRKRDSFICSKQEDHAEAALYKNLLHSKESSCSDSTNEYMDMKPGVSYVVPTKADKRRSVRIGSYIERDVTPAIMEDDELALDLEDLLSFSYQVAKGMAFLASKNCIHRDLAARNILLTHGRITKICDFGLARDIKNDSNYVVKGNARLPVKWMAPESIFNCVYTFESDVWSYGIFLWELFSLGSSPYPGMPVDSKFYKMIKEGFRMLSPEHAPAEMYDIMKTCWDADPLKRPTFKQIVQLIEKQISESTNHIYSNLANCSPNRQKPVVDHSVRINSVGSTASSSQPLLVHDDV
Sequence of Hepatocyte growth factor receptor (P08581 whole entry): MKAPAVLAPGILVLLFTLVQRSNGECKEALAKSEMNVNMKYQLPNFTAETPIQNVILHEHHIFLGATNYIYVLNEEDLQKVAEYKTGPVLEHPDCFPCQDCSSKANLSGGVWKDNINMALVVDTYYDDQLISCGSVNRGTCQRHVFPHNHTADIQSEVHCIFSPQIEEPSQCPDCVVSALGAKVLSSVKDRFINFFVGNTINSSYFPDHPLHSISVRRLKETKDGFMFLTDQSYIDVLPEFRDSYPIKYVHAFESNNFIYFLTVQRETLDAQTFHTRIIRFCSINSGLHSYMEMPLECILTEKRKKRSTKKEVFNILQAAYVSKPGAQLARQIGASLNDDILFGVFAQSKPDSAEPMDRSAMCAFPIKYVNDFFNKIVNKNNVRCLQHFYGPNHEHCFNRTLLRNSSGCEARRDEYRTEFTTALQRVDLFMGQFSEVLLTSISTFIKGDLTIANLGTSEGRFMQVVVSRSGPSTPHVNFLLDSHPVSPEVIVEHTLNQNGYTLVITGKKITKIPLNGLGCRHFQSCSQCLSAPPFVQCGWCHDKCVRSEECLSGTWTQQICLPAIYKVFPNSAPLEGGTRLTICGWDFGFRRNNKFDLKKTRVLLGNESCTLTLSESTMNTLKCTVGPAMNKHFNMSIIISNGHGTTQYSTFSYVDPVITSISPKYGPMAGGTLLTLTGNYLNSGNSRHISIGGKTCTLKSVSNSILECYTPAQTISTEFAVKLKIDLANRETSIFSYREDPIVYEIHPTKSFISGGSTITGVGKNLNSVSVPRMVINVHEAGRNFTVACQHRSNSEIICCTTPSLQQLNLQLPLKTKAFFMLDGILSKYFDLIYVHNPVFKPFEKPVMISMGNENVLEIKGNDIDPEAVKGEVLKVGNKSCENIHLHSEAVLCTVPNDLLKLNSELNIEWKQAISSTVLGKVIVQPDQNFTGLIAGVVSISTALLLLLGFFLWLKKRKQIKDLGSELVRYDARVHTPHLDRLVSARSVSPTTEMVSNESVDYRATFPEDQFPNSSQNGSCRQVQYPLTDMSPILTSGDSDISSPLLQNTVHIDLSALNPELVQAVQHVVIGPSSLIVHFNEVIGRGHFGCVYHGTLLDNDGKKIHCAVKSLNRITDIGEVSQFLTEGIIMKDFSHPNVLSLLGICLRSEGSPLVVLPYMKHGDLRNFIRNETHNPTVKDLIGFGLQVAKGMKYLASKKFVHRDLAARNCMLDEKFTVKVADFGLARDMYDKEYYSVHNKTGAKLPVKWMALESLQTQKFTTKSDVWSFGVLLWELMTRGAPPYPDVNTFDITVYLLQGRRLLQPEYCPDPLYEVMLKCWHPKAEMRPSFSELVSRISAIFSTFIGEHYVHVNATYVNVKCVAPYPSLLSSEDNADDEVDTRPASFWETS
Sequence of Tyrosine-protein kinase Lck (P06239 whole entry): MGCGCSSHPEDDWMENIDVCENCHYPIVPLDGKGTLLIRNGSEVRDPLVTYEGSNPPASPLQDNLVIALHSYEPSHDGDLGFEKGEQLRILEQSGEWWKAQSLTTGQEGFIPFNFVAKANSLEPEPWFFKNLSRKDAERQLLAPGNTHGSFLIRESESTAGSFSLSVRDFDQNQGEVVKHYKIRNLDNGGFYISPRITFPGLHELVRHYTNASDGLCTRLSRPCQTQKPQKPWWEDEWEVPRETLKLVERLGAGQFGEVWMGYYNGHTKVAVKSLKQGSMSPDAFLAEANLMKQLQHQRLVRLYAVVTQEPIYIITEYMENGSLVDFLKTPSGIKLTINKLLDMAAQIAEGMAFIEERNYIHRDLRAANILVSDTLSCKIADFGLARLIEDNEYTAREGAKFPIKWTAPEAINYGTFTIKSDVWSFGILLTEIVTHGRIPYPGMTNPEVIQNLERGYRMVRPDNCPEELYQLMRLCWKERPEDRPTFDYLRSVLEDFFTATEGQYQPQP
Sequence of Receptor tyrosine-protein kinase erbB-4 (Q15303 whole entry, the tested form may be a part): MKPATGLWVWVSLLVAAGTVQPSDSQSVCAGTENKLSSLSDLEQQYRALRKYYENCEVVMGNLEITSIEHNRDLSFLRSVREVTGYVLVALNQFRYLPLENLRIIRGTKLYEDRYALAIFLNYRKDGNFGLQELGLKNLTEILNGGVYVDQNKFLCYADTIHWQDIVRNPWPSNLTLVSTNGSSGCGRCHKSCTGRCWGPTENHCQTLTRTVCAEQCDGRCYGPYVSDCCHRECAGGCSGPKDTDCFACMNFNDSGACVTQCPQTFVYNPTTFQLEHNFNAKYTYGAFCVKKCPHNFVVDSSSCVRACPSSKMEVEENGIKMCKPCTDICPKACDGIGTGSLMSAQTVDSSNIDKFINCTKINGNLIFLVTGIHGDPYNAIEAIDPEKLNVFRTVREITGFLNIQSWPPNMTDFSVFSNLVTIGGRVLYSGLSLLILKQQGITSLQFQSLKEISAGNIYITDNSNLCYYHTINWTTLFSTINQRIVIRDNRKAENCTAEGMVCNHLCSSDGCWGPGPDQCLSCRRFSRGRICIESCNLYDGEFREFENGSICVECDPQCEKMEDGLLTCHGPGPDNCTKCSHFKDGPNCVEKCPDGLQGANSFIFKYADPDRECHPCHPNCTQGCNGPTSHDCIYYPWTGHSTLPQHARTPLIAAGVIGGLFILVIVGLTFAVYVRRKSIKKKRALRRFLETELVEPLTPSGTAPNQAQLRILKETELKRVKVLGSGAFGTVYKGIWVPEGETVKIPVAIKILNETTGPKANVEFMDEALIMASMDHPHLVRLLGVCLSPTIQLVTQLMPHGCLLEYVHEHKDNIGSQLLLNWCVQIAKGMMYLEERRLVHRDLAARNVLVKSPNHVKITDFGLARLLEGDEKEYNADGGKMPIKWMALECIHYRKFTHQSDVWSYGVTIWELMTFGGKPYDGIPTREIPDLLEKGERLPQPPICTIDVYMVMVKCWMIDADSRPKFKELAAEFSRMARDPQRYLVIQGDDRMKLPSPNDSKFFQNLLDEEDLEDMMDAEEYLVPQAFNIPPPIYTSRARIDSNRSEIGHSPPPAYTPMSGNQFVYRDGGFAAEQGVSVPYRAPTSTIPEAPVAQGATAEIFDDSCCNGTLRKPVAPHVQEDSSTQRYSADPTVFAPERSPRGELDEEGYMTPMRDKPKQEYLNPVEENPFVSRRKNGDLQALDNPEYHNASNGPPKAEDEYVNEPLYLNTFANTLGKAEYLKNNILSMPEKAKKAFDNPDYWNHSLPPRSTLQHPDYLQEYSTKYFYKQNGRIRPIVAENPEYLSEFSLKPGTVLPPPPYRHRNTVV
Sequence of Aurora kinase B (Q96GD4 whole entry): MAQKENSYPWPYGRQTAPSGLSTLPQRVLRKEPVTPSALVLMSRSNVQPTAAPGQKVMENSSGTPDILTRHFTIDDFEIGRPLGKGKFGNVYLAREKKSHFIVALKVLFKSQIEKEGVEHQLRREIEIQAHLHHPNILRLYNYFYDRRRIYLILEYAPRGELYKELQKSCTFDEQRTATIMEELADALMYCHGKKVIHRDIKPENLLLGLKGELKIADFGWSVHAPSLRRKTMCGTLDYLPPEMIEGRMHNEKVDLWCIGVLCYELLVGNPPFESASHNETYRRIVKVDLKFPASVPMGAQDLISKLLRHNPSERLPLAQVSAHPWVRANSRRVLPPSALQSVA

CC(C)(N)C(=O)NCCn1ccc2ncnc(Nc3ccc(Oc4cccc5sncc45)c(Cl)c3)c21
IC50 [1]: > 10 µM | IC50 [2]: > 10 µM | IC50 [3]: > 10 µM | IC50 [4]: > 10 µM | inhibition at 0.25 h, 10 µM [5]: 21.2% | IC50 [6]: > 10 µM | IC50 [7]: > 10 µM | IC50 [8]: 8.4 µM | IC50 [9]: > 10 µM | IC50 [10]: > 10 µM | IC50 [11]: 1.8 µM | microsomal CLint at 1 µM [12]: 77 µL/min/mg | IC50 [13]: > 10 µM | IC50 [14]: 7.1 µM | IC50 [15]: > 10 µM | IC50 [16]: > 10 µM | IC50 [17]: 3.9 µM | IC50 [18]: 3.2 µM | T/C [19]: -30% | IC50 [20]: > 10 µM | GI50 [21]: 0.002 µM | IC50 [22]: > 10 µM | IC50 [23]: > 10 µM | IC50 [24]: > 10 µM | IC50 [25]: > 10 µM | T/C [26]: -23% | IC50 [27]: > 10 µM | IC50 [28]: > 10 µM | IC50 [29]: > 10 µM | IC50 [30]: 3 µM | IC50 [31]: 1.7 µM | IC50 [32]: 0.00098 µM | IC50 [33]: 0.079 µM | IC50 [34]: 2.1 µM | IC50 [35]: > 10 µM | IC50 [36]: > 10 µM | microsomal CLint at 1 µM [37]: 88 µL/min/mg | IC50 [38]: > 10 µM | IC50 [39]: > 10 µM | IC50 [40]: > 10 µM
